# Measurements from ChEMBL document CHEMBL1153988 (J Med Chem, 2009).
# Activity calls are given as the source filed them. The rule behind the calls is not given here.
# How the values were obtained:
# Mus musculus [1] = test: Teratogenic effect in VPA-induced SWV mouse assessed as number of fetuses with neural tube deffects at 336 mg/kg, ip administered on morning of day 8 of gestation; format: toxicity, organism-based; design: dose 336 mg/kg, route intraperitoneal; settings: in vivo
# Procedure, shortened: (§1)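 Inbred SWV mouse strain highly susceptible to VPA-induced neural tube defects. Each dam received a single ip injection on gestation day 8.5, dosed within 1.8-4.2 mmol/kg, against a control of 25% aqueous Cremophor EL. Groups were compared with the control, and with the matched VPA sodium-salt dose, by Fisher's exact test (p < 0.05).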
# Mus musculus [2] = test: Anticonvulsant activity in CF1 albino mouse assessed as protection against maximal electroshock-induced seizures at 30 mg/kg, ip after 4 hrs; format: functional, organism-based; design: dose 30 mg/kg
# Procedure, shortened: (§2)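 Adult male CF no. 1 albino mice (18-25 g). Test compound suspended in 0.5% methylcellulose and given intraperitoneally at 0.01 mL/g body weight. Maximal electroshock challenge at the stated time. Read-out is the number of animals protected over the number tested; neurotoxicity is scored in parallel.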
# Mus musculus [3] = test: Anticonvulsant activity in CF1 albino mouse assessed as protection against maximal electroshock-induced seizures at 100 mg/kg, ip after 4 hrs; format: functional, organism-based; design: dose 100 mg/kg; procedure, shortened: as §2
# Mus musculus [4] = test: Anticonvulsant activity in CF1 albino mouse assessed as protection against scMet-induced seizures at 100 mg/kg, ip after 0.5 hrs; format: functional, organism-based; design: dose 100 mg/kg
# Procedure, shortened: (§3)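 Adult male CF no. 1 albino mice (18-25 g) dosed intraperitoneally with compound suspended in 0.5% methylcellulose (0.01 mL/g). Convulsant challenge given subcutaneously as a 0.85% pentylenetetrazol solution in 0.9% saline. Read-out is animals protected over animals tested, with neurotoxicity scored in parallel.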
# Mus musculus [5] = test: Anticonvulsant activity in CF1 albino mouse assessed as protection against scMet-induced seizures at 100 mg/kg, ip after 4 hrs; format: functional, organism-based; design: dose 100 mg/kg; procedure, shortened: as §3
# Mus musculus [6] = test: Anticonvulsant activity in CF1 albino mouse assessed as protection against scMet-induced seizures at 300 mg/kg, ip after 4 hrs; format: functional, organism-based; design: dose 300 mg/kg; procedure, shortened: as §3
# Mus musculus [7] = test: Neurotoxicity in CF1 albino mouse at 30 mg/kg, ip after 0.5 hrs; format: toxicity, organism-based; design: dose 30 mg/kg, route intraperitoneal; settings: in vivo
# Procedure, shortened: (§4)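 Male CF no. 1 albino mice (18-25 g) received a single ip dose as a suspension in 0.5% methylcellulose. The read-out was the number of animals showing neurotoxicity (minimal motor impairment) over the number tested.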
# Mus musculus [8] = test: Neurotoxicity in CF1 albino mouse at 30 mg/kg, ip after 4 hrs; format: toxicity, organism-based; design: dose 30 mg/kg, route intraperitoneal; settings: in vivo; procedure, shortened: as §4
# Rattus norvegicus [9] = test: Anticonvulsant activity in albino Sprague-Dawley rat assessed as protection against maximal electroshock-induced seizures at 50 mg/kg, po after 15 mins; format: functional
# Procedure, shortened: (§5)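 Adult male Sprague-Dawley albino rats (100-150 g) dosed orally with compound suspended in 0.5% methylcellulose (0.04 mL per 10 g). Maximal electroshock challenge at the stated time. Protection is scored in 25% steps as the fraction of animals protected, with neurotoxicity recorded in parallel.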
# Rattus norvegicus [10] = test: Anticonvulsant activity in albino Sprague-Dawley rat assessed as protection against maximal electroshock-induced seizures at 50 mg/kg, po after 30 mins; format: functional; procedure, shortened: as §5
# Rattus norvegicus [11] = test: Anticonvulsant activity in albino Sprague-Dawley rat assessed as protection against maximal electroshock-induced seizures at 50 mg/kg, po after 2 hrs; format: functional; procedure, shortened: as §5
# Rattus norvegicus [12] = test: Anticonvulsant activity in albino Sprague-Dawley rat assessed as protection against scMet-induced seizures at 50 mg/kg, po after 1 hr; format: functional
# Procedure, shortened: (§6)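 Male Sprague-Dawley albino rats (100-150 g) were given the compound orally as a suspension in 0.5% methylcellulose. Seizures were induced by subcutaneous pentylenetetrazol, dissolved in 0.9% saline as a 2.82% solution. The read-out was animals protected over animals tested.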
# Rattus norvegicus [13] = test: Anticonvulsant activity in albino Sprague-Dawley rat assessed as protection against scMet-induced seizures at 50 mg/kg, po after 4 hrs; format: functional; procedure, shortened: as §6
# Mus musculus [14] = test: Anticonvulsant activity in ip dosed CF1 albino mouse assessed as protection against scMet-induced seizures; format: functional
# Procedure, shortened: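 Adult male CF no. 1 albino mice (18-25 g) dosed ip with compound suspended in 0.5% methylcellulose (0.01 mL/g body weight). Seizures were induced by subcutaneous pentylenetetrazol, given as a 0.85% solution in 0.9% saline. ED50 was found by varying the dose to give 3-4 points between 0% and 100% protection, then probit analysis with 95% confidence intervals.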
# Mus musculus [15] = species on record: Mus musculus; test: Protective index, ratio of TD50 for CF1 albino mouse to ED50 for scMet-induced CF1 albino seizure mouse model; format: functional
# Procedure, shortened: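 Ratio of TD50 to ED50 (MES or scMet) in male CF no. 1 mice (18-25 g) given ip doses in 0.5% methylcellulose. TD50 comes from minimal motor impairment: the dose was varied until four points lay between no impairment and all animals impaired. Both TD50 and ED50 were derived by probit analysis with 95% confidence intervals.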
# [16] = Neurotoxicity in ip dosed CF1 albino mouse assessed as minimal motor impairment; format: toxicity, organism-based; settings: CF1, mouse, in vivo
# Procedure, shortened: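 Mice: male CF no. 1 albino (18-25 g), ip dosing in 0.5% methylcellulose. Minimal motor impairment was scored, with doses varied to give four points between no impairment and all animals impaired.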
# Mus musculus [17] = test: Anticonvulsant activity in CF1 albino mouse assessed as protection against maximal electroshock-induced seizures at 400 mg/kg, ip; format: functional, organism-based; design: dose 400 mg/kg; procedure, shortened: as §2
# Mus musculus [18] = test: Anticonvulsant activity in CF1 albino mouse assessed as protection against scMet-induced seizures at 50 mg/kg, ip; format: functional, organism-based; design: dose 50 mg/kg; procedure, shortened: as §3
# Mus musculus [19] = test: Anticonvulsant activity in CF1 albino mouse assessed as protection against scMet-induced seizures at 100 mg/kg, ip; format: functional, organism-based; design: dose 100 mg/kg; procedure, shortened: as §3
# Mus musculus [20] = test: Teratogenic effect in SWV mouse assessed as number of litters at 671 mg/kg, ip administered on morning of day 8 of gestation; format: toxicity, organism-based; design: dose 671 mg/kg, route intraperitoneal; settings: in vivo; procedure, shortened: as §1
# Mus musculus [21] = test: Teratogenic effect in SWV mouse assessed as number of litters at 502 mg/kg, ip administered on morning of day 8 of gestation; format: toxicity, organism-based; design: dose 502 mg/kg, route intraperitoneal; settings: in vivo; procedure, shortened: as §1
# Mus musculus [22] = test: Teratogenic effect in SWV mouse assessed as number of implants at 502 mg/kg, ip administered on morning of day 8 of gestation; format: toxicity, organism-based; design: dose 502 mg/kg, route intraperitoneal; settings: in vivo; procedure, shortened: as §1
# Mus musculus [23] = test: Teratogenic effect in SWV mouse assessed as resorptions at 671 mg/kg, ip administered on morning of day 8 of gestation; format: toxicity, organism-based; design: dose 671 mg/kg, route intraperitoneal; settings: in vivo; procedure, shortened: as §1
# Mus musculus [24] = test: Teratogenic effect in SWV mouse assessed as live fetuses at 671 mg/kg, ip administered on morning of day 8 of gestation; format: toxicity, organism-based; design: dose 671 mg/kg, route intraperitoneal; settings: in vivo; procedure, shortened: as §1
# Mus musculus [25] = test: Teratogenic effect in SWV mouse assessed as live fetuses at 502 mg/kg, ip administered on morning of day 8 of gestation; format: toxicity, organism-based; design: dose 502 mg/kg, route intraperitoneal; settings: in vivo
# Mus musculus [26] = test: Teratogenic effect in SWV mouse assessed as live fetuses at 336 mg/kg, ip administered on morning of day 8 of gestation; format: toxicity, organism-based; design: dose 336 mg/kg, route intraperitoneal; settings: in vivo
# Mus musculus [27] = test: Teratogenic effect in SWV mouse assessed as number of dead fetuses at 502 mg/kg, ip administered on morning of day 8 of gestation; format: toxicity, organism-based; design: dose 502 mg/kg, route intraperitoneal; settings: in vivo; procedure, shortened: as §1
# Mus musculus [28] = test: Teratogenic effect in VPA-induced SWV mouse assessed as number of fetuses with neural tube deffects at 671 mg/kg, ip administered on morning of day 8 of gestation; format: toxicity, organism-based; design: dose 671 mg/kg, route intraperitoneal; settings: in vivo; procedure, shortened: as §1
# Mus musculus [29] = test: Anticonvulsant activity in CF1 albino mouse assessed as protection against maximal electroshock-induced seizures at 100 mg/kg, ip after 0.5 hrs; format: functional, organism-based; design: dose 100 mg/kg; procedure, shortened: as §2
# Mus musculus [30] = test: Anticonvulsant activity in CF1 albino mouse assessed as protection against maximal electroshock-induced seizures at 150 mg/kg, ip after 0.5 hrs; format: functional, organism-based; design: dose 150 mg/kg; procedure, shortened: as §2
compound,measurement,setting,value
CC1(C)C(C)(C)C1(F)C(N)=O,Activity,Mus musculus [1],0
same,Activity,Mus musculus [2],Non-toxic
same,Activity,Mus musculus [3],Non-toxic
same,Activity,Mus musculus [4],Toxic
same,Activity,Mus musculus [5],Non-toxic
same,Activity,Mus musculus [6],Non-toxic
same,Activity,Mus musculus [7],Non-toxic
same,Activity,Mus musculus [8],Non-toxic
same,Activity,Rattus norvegicus [9],inactive
same,Activity,Rattus norvegicus [10],inactive
same,Activity,Rattus norvegicus [11],inactive
same,Activity,Rattus norvegicus [12],75%
same,Activity,Rattus norvegicus [13],50%
same,ED50,Mus musculus [14],38 mg/kg
same,PI,Mus musculus [15],3.2
same,TD50,[16],120 mg/kg
same,Activity,Mus musculus [17],Active
same,Activity,Mus musculus [18],Active
same,Activity,Mus musculus [19],Active
same,Activity,Mus musculus [20],4
same,Activity,Mus musculus [21],10
same,Activity,Mus musculus [22],127
same,Activity,Mus musculus [23],78.2%
same,Activity,Mus musculus [24],21.8%
same,Activity,Mus musculus [25],73.2%
same,Activity,Mus musculus [26],90.2%
same,Activity,Mus musculus [27],0
same,Activity,Mus musculus [28],0
same,Activity,Mus musculus [29],Non-toxic
same,Activity,Mus musculus [30],inactive
